pKi: −log10 of the molar value. In brackets after ≈: the same amount, converted by molar mass. Activity calls are given as the source filed them. The rule behind the calls is not given here.
Columns and labels:
Enterococcus faecalis [1] = assay: Induction of VanX activity in Enterococcus faecalis ATCC 51299 expressing Van B gene at 0.3 times MIC by high-performance liquid chromatography; type: functional, organism-based
Enterococcus faecalis [2] = assay: Induction of VanX activity in Enterococcus faecalis ATCC 51575 expressing Van B gene at 0.3 times MIC by high-performance liquid chromatography; type: functional, organism-based
Enterococcus faecalis [3] = assay: Induction of VanA activity in vancomycin susceptible Enterococcus faecalis BM4110 harboring Van A gene assessed as UDP-MurNAc-tetrapeptide profile at 4 ug/ml […]; type: functional
Method in brief: (§1)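 Ramoplanin (3 μg/ml) was then added for 15 min. Cytoplasmic precursors were extracted with 8% trichloroacetic acid (15 min, 4°C), desalted and run on HPLC. Each precursor is given as % of total late precursors (tetrapeptide, pentapeptide, pentadepsipeptide) from integrated peak areas.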

Enterococcus faecium [4] = assay: Induction of VanA activity in Enterococcus faecium ATCC 51559 expressing Van A gene assessed as UDP-MurNAc-tetrapeptide profile at 4 ug/ml […]; type: functional
Method in brief: (§2)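 Ramoplanin (3 μg/ml) was then added for 15 min. Cytoplasmic precursors were extracted with 8% TCA (15 min, 4°C), desalted and analysed by HPLC. Each precursor (tetrapeptide, pentapeptide, pentadepsipeptide) is expressed as a percentage of total late precursors from integrated peak areas.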

Enterococcus faecalis [5] = assay: Induction of VanA activity in vancomycin susceptible Enterococcus faecalis BM4110 assessed as UDP-MurNAc-pentapeptide profile at 0.1 ug/ml […]; type: functional; method in brief: as §2
Enterococcus faecium [6] = assay: Induction of VanA activity in Enterococcus faecium ATCC 51559 expressing Van A gene assessed as UDP-MurNAc-pentapeptide profile at 4 ug/ml […]; type: functional; method in brief: as §2
Enterococcus faecalis [7] = assay: Induction of VanA activity in Enterococcus faecalis ATCC 51299 expressing Van B gene assessed as UDP-MurNAc-pentapeptide profile at 0.1 ug/ml […]; type: functional; method in brief: as §2
Enterococcus faecalis [8] = assay: Induction of VanA activity in Enterococcus faecalis ATCC 51575 expressing Van B gene assessed as UDP-MurNAc-pentapeptide profile at 0.1 ug/ml […]; type: functional
Enterococcus faecalis [9] = assay: Induction of VanX activity in vancomycin susceptible Enterococcus faecalis BM4110 harboring Van A gene assessed as UDP-MurNAc-depsipeptide profile at 4 ug/ml […]; type: functional; method in brief: as §1
Enterococcus faecium [10] = assay: Induction of VanX activity in Enterococcus faecium ATCC 51559 expressing Van A gene assessed as UDP-MurNAc-depsipeptide profile at 4 ug/ml […]; type: functional; method in brief: as §2
Enterococcus faecalis [11] = assay: Antimicrobial activity against streptomycin-resistant, vancomycin-susceptible Enterococcus faecalis BM4110 by broth microdilution method; type: functional
Method in brief: (§3)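 Broth microdilution MIC per CLSI-approved methods; strains maintained on tryptic soy agar with 5% sheep blood at 37°C.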

Enterococcus faecalis [12] = assay: Antimicrobial activity against Enterococcus faecalis BM4110 expressing VanA and harboring transposon tn1546 by broth microdilution method; type: functional; method in brief: as §3
Enterococcus faecium [13] = assay: Antimicrobial activity against Enterococcus faecium ATCC 51559 by broth microdilution method; type: functional; method in brief: as §3
Enterococcus faecalis [14] = assay: Antimicrobial activity against Enterococcus faecalis ATCC 51299 by broth microdilution method; type: functional; method in brief: as §3
Enterococcus faecalis [15] = assay: Antimicrobial activity against Enterococcus faecalis ATCC 51575 by broth microdilution method; type: functional
Method in brief: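 Strains were grown on TSA with 5% sheep blood at 37°C. MIC was determined by broth microdilution following CLSI methods.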

Enterococcus faecalis [16] = assay: Induction of VanX activity in Enterococcus faecalis BM4110 expressing VanA and harboring transposon tn1546 at 0.4 times MIC by Western blotting relative to uninduced control; type: functional
Method in brief: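 Cells grown in BHI at 37°C with telavancin, harvested and treated with mutanolysin, then sonicated. Soluble extract (35 ng protein) was run on a 4–12% polyacrylamide gel and transferred to PVDF. Blot probed with affinity-purified polyclonal anti-VanX (1/5,000), then IRDye 800CW goat anti-rabbit IgG (1/10,000), with infrared fluorescence detection. VanX amount expressed relative to basal level without antibiotic.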

Enterococcus faecalis [17] = assay: Induction of D,D-dipeptidase activity in Enterococcus faecalis BM4110 expressing VanA and harboring transposon tn1546 at 0.4 times MIC by Western blotting relative to uninduced control; type: functional
[18] = target: T1, D-alanyl-D-alanine dipeptidase (Enterococcus faecium, UniProt Q06241); assay: Inhibition of D,D-dipeptidase activity Van X in Enterococcus faecium ATCC 51559 using D-alanyl-(R)-phenylthioglycine substrate
T1 sequence (Q06241 whole entry): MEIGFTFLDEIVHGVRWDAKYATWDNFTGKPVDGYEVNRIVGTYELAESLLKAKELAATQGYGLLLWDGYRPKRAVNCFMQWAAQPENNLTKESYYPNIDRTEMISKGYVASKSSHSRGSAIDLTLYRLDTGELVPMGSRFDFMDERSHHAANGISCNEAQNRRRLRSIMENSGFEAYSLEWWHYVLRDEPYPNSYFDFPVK
Method in brief: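 Continuous DTNB-coupled VanX assay on soluble extract (100 mM Tris pH 7.5, 412 nm, 22°C). d-Alanyl-(R)-phenylthioglycine was 0.125–0.75 mM and the phosphonamidate inhibitor N-[(1-aminoethyl)hydroxyphosphinyl]-d-alanine 25–324 μM. Ki came from fitting initial rates to a competitive inhibition model.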

Enterococcus faecium [19] = assay: Induction of VanX activity in Enterococcus faecium ATCC 51559 expressing Van A gene by high-performance liquid chromatography; type: functional, organism-based
Enterococcus faecalis [20] = assay: Induction of VanX activity in Enterococcus faecalis BM4110 expressing Van A gene by high-performance liquid chromatography; type: functional, organism-based
Enterococcus faecalis [21] = assay: Induction of VanX activity in Enterococcus faecalis ATCC 51299 expressing Van B gene by high-performance liquid chromatography; type: functional, organism-based
Enterococcus faecalis [22] = assay: Induction of VanX activity in Enterococcus faecalis ATCC 51575 expressing Van B gene by high-performance liquid chromatography; type: functional, organism-based
Enterococcus faecalis [23] = assay: Induction of VanA activity in vancomycin susceptible Enterococcus faecalis BM4110 harboring Van A gene assessed as UDP-MurNAc-tetrapeptide profile at 64 ug/ml […]; type: functional; method in brief: as §1
Enterococcus faecium [24] = assay: Induction of VanA activity in Enterococcus faecium ATCC 51559 expressing Van A gene assessed as UDP-MurNAc-tetrapeptide profile at 64 ug/ml […]; type: functional; method in brief: as §1
Enterococcus faecalis [25] = assay: Induction of VanA activity in Enterococcus faecalis ATCC 51299 expressing Van B gene assessed as UDP-MurNAc-tetrapeptide profile at 3 ug/ml […]; type: functional; method in brief: as §1
Enterococcus faecalis [26] = assay: Induction of VanA activity in Enterococcus faecalis ATCC 51575 expressing Van B gene assessed as UDP-MurNAc-tetrapeptide profile at 16 ug/ml […]; type: functional; method in brief: as §1
Enterococcus faecalis [27] = assay: Induction of VanA activity in vancomycin susceptible Enterococcus faecalis BM4110 assessed as UDP-MurNAc-pentapeptide profile at 1 ug/ml […]; type: functional; method in brief: as §1
Enterococcus faecalis [28] = assay: Induction of VanA activity in Enterococcus faecalis ATCC 51299 expressing Van B gene assessed as UDP-MurNAc-pentapeptide profile at 3 ug/ml […]; type: functional; method in brief: as §1
Enterococcus faecalis [29] = assay: Induction of VanA activity in Enterococcus faecalis ATCC 51575 expressing Van B gene assessed as UDP-MurNAc-pentapeptide profile at 16 ug/ml […]; type: functional; method in brief: as §1
Enterococcus faecalis [30] = assay: Induction of VanX activity in vancomycin susceptible Enterococcus faecalis BM4110 harboring Van A gene assessed as UDP-MurNAc-depsipeptide profile at 64 ug/ml […]; type: functional; method in brief: as §1
Enterococcus faecium [31] = assay: Induction of VanX activity in Enterococcus faecium ATCC 51559 expressing Van A gene assessed as UDP-MurNAc-depsipeptide profile at 64 ug/ml […]; type: functional; method in brief: as §1
Enterococcus faecalis [32] = assay: Induction of VanX activity in Enterococcus faecalis ATCC 51299 expressing Van B gene assessed as UDP-MurNAc-depsipeptide profile at 3 ug/ml […]; type: functional; method in brief: as §1
Enterococcus faecalis [33] = assay: Induction of VanX activity in Enterococcus faecalis ATCC 51575 expressing Van B gene assessed as UDP-MurNAc-depsipeptide profile at 16 ug/ml […]; type: functional; method in brief: as §1

CCCCCCCCCCNCCN[C@@]1(C)C[C@H](O[C@H]2[C@H](Oc3c4cc5cc3Oc3ccc(cc3Cl)[C@@H](O)[C@@H](NC(=O)[C@@H](CC(C)C)NC)C(=O)N[C@@H](CC(N)=O)C(=O)N[C@H]5C(=O)N[C@H]3C(=O)N[C@H](C(=O)N[C@H](C(=O)O)c5cc(O)c(CNCP(=O)(O)O)c(O)c5-c5cc3ccc5O)[C@H](O)c3ccc(c(Cl)c3)O4)O[C@H](CO)[C@@H](O)[C@@H]2O)O[C@@H](C)[C@H]1O [TELAVANCIN]
Activity (Enterococcus faecalis [1]): inactive
Activity (Enterococcus faecalis [2]): inactive
Activity (Enterococcus faecalis [3]): 26%
Activity (Enterococcus faecium [4]): 40%
Activity (Enterococcus faecalis [5]): 100%
Activity (Enterococcus faecium [6]): 8%
Activity (Enterococcus faecalis [7]): 100%
Activity (Enterococcus faecalis [8]): 100%
Activity (Enterococcus faecalis [9]): 74%
Activity (Enterococcus faecium [10]): 52%
MIC (Enterococcus faecalis [11]): 1 µg/mL (≈ 0.57 µM)
MIC (Enterococcus faecalis [12]): 8 µg/mL (≈ 4.56 µM)
MIC (Enterococcus faecium [13]): 8 µg/mL (≈ 4.56 µM)
MIC (Enterococcus faecalis [14]): 1 µg/mL (≈ 0.57 µM)
MIC (Enterococcus faecalis [15]): 0.5 µg/mL (≈ 0.285 µM)
fold change (FC) (Enterococcus faecalis [16]): 4
fold change (FC) (Enterococcus faecalis [17]): 6

CN[C@H](CC(C)C)C(=O)N[C@H]1C(=O)N[C@@H](CC(N)=O)C(=O)N[C@H]2C(=O)N[C@H]3C(=O)N[C@H](C(=O)N[C@H](C(=O)O)c4cc(O)cc(O)c4-c4cc3ccc4O)[C@H](O)c3ccc(c(Cl)c3)Oc3cc2cc(c3O[C@@H]2O[C@H](CO)[C@@H](O)[C@H](O)[C@H]2O[C@H]2C[C@](C)(N)[C@H](O)[C@H](C)O2)Oc2ccc(cc2Cl)[C@H]1O [VANCOMYCIN]
pKi [18]: 4.21
Activity (Enterococcus faecium [19]): Dose-dependent effect
Activity (Enterococcus faecalis [20]): Dose-dependent effect
Activity (Enterococcus faecalis [21]): Active
Activity (Enterococcus faecalis [22]): Active
Activity (Enterococcus faecalis [23]): 27%
Activity (Enterococcus faecium [24]): 41%
Activity (Enterococcus faecalis [25]): 6%
Activity (Enterococcus faecalis [26]): 4%
Activity (Enterococcus faecalis [27]): 100%
Activity (Enterococcus faecalis [28]): 19%
Activity (Enterococcus faecalis [29]): 10%
Activity (Enterococcus faecalis [30]): 73%
Activity (Enterococcus faecium [31]): 59%
Activity (Enterococcus faecalis [32]): 75%
Activity (Enterococcus faecalis [33]): 86%
MIC (Enterococcus faecalis [11]): 2 µg/mL (≈ 1.38 µM)
MIC (Enterococcus faecalis [12]): 1020 µg/mL (≈ 707 µM)
MIC (Enterococcus faecalis [14]): 16 µg/mL (≈ 11 µM)
MIC (Enterococcus faecalis [15]): 256 µg/mL (≈ 177 µM)

Source: ChEMBL document CHEMBL1671695, “Specificity of induction of the vanA and vanB operons in vancomycin-resistant enterococci by telavancin” (Antimicrob Agents Chemother, 2010)
